From PubChem
The list is not random: actives were taken first. Their share in the collection is about 3.8%.
KCNQ1 inh: human KCNQ1 channel inhibition; B-score at 10 µM; 310,000 compounds, 1.3% hits; P51787; CHO-K1 KCNQ1, FluxOR thallium flux fluorescence; active compounds read high; AID 2642;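 active means compounds whose thallium flux B-score, printed positive for inhibition, exceeds three library SD while starting fluorescence stays within three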;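 further: channel opened by potassium depolarization with thallium stimulus after 20 min compound exposure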
Kir21 block: inhibitors of mouse Kir2.1 inward-rectifier potassium channel; P35561; HEK293-Kir2.1, FluxOR thallium flux fluorescence; active compounds read low; B-score at 10 µM; 310,000 compounds, 0.85% hits; AID 1672;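 active means fluorescence ratio B-score at or below minus 3 SD of library scores, with starting-brightness B-score within 2 SD, cut at about -4.2 in these data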;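 further: channel flux triggered by added potassium and thallium sulfate stimulus; B-score of peak minus minimum fluorescence over baseline after thallium stimulus; more negative B-score means stronger Kir2.1 block with less thallium influx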
KCNQ1 act: potentiators or activators of human KCNQ1 potassium channel; P51787; CHO-K1 KCNQ1, thallium flux FluxOR fluorescence; active compounds read high; B-score at 10 µM; 310,000 compounds, 0.35% hits; AID 2648;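 active means fluorescence ratio B-score, a plate-corrected score, at least three library SD, with initial intensity B-score within 5 SD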
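Doses: Single concentration per compound, DMSO matched to controls | Test system: KCNQ1-transfected CHO-K1 cells | Timing: 90 min dye loading and 20 min compound exposure, both at room temperature | Measured by: Kinetic FluxOR thallium fluorescence, 10-s 1-Hz baseline, 110-s post-stimulus read | Medium: Assay buffer with matched DMSO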
KCNK3 block: human KCNK3 channel inhibition, primary screen. O14649. CHO-KCNK3 thallium flux, FluxOR fluorescence; active compounds read low. B-score at 10 µM. 340,000 compounds, 0.84% hits. AID 602410;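 active means B-score under library mean minus 4 SD, starting fluorescence ratio at most library mean plus 5 SD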;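 further: more negative B-score means stronger inhibition of thallium flux through KCNK3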
hERG rescue: hERG (human) protection from proarrhythmic block; AID 1511; Q12809; 310,000 compounds, 0.51% hits; CHO-hERG, FluxOR thallium flux, dofetilide IC70 present; activation (rescue from dofetilide block), less the hit threshold, % at 10 µM;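 active means activation above the mean of controls blocked by dofetilide plus 5 SD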;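 further: thallium influx through hERG after potassium depolarization seen as dye fluorescence rise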
Target sequence (Q12809 whole entry, looked up): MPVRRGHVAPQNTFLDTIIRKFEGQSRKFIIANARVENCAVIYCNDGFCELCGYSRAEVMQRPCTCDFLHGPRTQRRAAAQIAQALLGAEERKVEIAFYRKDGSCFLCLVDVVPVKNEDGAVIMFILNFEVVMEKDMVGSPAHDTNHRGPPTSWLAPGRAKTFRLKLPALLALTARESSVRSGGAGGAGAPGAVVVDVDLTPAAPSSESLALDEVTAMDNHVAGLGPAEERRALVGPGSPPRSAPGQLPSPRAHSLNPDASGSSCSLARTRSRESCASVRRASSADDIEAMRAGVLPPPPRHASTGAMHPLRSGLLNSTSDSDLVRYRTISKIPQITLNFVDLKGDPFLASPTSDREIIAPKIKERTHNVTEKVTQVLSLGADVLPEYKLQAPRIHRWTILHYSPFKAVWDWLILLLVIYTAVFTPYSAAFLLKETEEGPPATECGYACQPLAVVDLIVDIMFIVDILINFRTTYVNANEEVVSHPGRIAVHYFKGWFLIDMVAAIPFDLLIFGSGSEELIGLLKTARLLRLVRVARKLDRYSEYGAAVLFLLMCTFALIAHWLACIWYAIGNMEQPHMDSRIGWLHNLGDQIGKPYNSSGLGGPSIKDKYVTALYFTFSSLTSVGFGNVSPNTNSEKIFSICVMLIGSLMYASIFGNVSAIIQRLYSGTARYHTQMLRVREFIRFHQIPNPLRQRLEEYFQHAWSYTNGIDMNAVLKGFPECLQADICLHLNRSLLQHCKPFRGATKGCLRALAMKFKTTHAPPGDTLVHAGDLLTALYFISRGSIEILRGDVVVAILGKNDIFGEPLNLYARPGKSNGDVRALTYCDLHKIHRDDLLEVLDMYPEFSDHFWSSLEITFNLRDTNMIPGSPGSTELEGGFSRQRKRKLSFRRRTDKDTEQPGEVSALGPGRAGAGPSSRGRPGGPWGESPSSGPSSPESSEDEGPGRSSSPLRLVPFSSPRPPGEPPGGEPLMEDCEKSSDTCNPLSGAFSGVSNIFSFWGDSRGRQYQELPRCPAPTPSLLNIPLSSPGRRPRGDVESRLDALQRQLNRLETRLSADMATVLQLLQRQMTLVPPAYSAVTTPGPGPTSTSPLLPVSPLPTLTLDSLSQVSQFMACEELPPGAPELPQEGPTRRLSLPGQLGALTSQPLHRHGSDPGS
KCNK9 inh: human KCNK9 channel inhibition. Q9NPC2. HEK293 KCNK9, FluxOR thallium flux fluorescence; active compounds read low. B-score at 10 µM. 310,000 compounds, 1.2% hits. AID 488922;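 active means ratio B-score over 3 SD below the library mean, with starting fluorescence within 5 SD of its mean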;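 further: negative B-score means less thallium flux so channel inhibition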
KCNQ1 block val: reconfirmed blocker of the human KCNQ1 potassium channel | shares compounds with KCNQ1 inh | KCNQ1 cell line, FluxOR thallium flux fluorescence | inhibition, % at 10 µM | 1,600 compounds, 93% hits | AID 588353;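 active means primary screen active, with duplicate mean exceeding buffer control mean plus 3 SD of buffer wells, cut at about 28% in these data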;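 further: 0% = buffer control ratio and 100% = XE991 inhibitor control ratio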
CHO Tl flux: activity in parental CHO cells lacking KCNQ1; AID 588366; fluorescence ratio (Tl flux) at 10 µM; shares compounds with KCNQ1 inh; 1,600 compounds, 21% hits; parental CHO-K1, FluxOR thallium flux fluorescence ratio; active compounds read low; zero means no signal rise above baseline;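 active means mean of duplicate thallium-flux fluorescence ratios in parental host cells more than 5 SD below the buffer control mean, cut at about 0.38 in these data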;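 further: ratio is peak minus minimum fluorescence divided by baseline fluorescence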
KCNQ1 ephys val: confirmation of human KCNQ1 potassium channel inhibitors by electrophysiology. shares compounds with KCNQ1 inh. KCNQ1-CHO cells, automated patch clamp current. calls only at 10 µM. 490 compounds, 20% hits;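 active means KCNQ1 current drop exceeding 3 SD of negative control wells, seen in both duplicate runs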;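 further: steady state current during a 2 s step from -80 to +40 mV; negative values mean current inhibition and positive values mean potentiation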
KCNQ2 spec: rat KCNQ2 inhibition in KCNQ1 inhibitor specificity screen; shares compounds with KCNQ1 inh; KCNQ2 cells, FluxOR thallium flux fluorescence; inhibition, % at 10 µM; 1,600 compounds, 71% hits; AID 651746;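 active means mean percent inhibition of the KCNQ2 thallium signal more than 5 SD above the buffer-only control wells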;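 further: KCNQ2 expressed in CHO cells; 0% = buffer control wells and 100% = XE-991 inhibitor control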
KCNQ1-KCNE1 inh: KCNQ1 inhibitor that also blocks human KCNQ1/KCNE1 channel; shares compounds with KCNQ1 inh; KCNQ1/KCNE1 cells, FluxOR thallium flux fluorescence; inhibition, % at 10 µM; 1,600 compounds, 77% hits; AID 652147;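 active means mean percent inhibition of duplicate wells above the buffer-only control mean plus 3 SD of those controls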;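 further: 0% = buffer only wells and 100% = XE-991 inhibitor control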
Starred values were filed as active, the others as inactive; i = inactive; . = no result shown; + = active, no number.

SMILES	KCNQ1 inh	Kir21 block	KCNQ1 act	KCNK3 block	hERG rescue	KCNK9 inh	KCNQ1 block val	CHO Tl flux	KCNQ2 spec	KCNQ1-KCNE1 inh	others
CCCNC(=O)CN1C(=O)NC(CC)(c2ccc(F)cc2)C1=O (stereo not given)	i	0	i	i	-2	i	.	.	.	.
COc1ccc(CCCc2nnc(SCC(=O)N/N=C\c3ccc(O)c(OC)c3)o2)cc1C	i	-0.98	i	i	-8	i	.	.	.	.
CON(c1nc(Cl)nc(N(C)C)n1)S(=O)(=O)c1ccc(C)cc1	i	-2	i	i	-8	i	.	.	.	.
O=C(COC(=O)/C=C/c1cccc(F)c1)NC(=O)NCc1ccccc1	.	.	.	i	.	.	.	.	.	.
O=C(NC1CCSc2ccccc21)c1cccc(Br)c1 (stereo not given)	7*	-0.14	i	i	-6	i	32*	0.55	83%*	34%*
CC(C)COC(=O)NCCOC(=O)Nc1cccc(Cl)c1	8*	-1.4	i	i	-13	i	124*	0.46	113%*	91%*	KCNQ1 ephys val=+
Cc1cccc(NC(=O)c2ccc(C3SCC(=O)N3CCc3ccccc3)cc2)c1 (stereo not given)	7*	-0.34	i	i	-20	i	99*	0.43	109%*	82%*	KCNQ1 ephys val=i
COCCN(Cc1ccccc1)C(=O)C1CCN(S(=O)(=O)c2ccc3c(c2)OCCO3)CC1	.	.	.	i	.	.	.	.	.	.
OC1CCCN(c2c3c(nc4cc(-c5cccc(F)c5)nn24)CCCC3)C1 (stereo not given)	i	1.5	i	i	-17	i	.	.	.	.
O=C(CSc1nnc(-c2ccc(F)cc2)o1)NC1CCCC1	i	-0.79	i	i	-7	i	.	.	.	.
CCOc1cc(S(=O)(=O)NCc2ccncc2)ccc1Cl	8*	-0.72	i	i	-12	i	74*	0.5	i	36%*
O=C(CCl)NN1C(=O)NC(c2ccccc2)(c2ccccc2)C1=O	i	0.15	i	i	-1	i	.	.	.	.
Cn1c(CCN2CCCCC2)nc2cc(NS(=O)(=O)c3ccc(Cl)cc3)ccc21	8*	-2.7	i	i	-19	i	0	0.56	i	58%*
O=S(=O)(c1cccc(NC(=S)Nc2ccc(Br)cc2Cl)c1)N1CCOCC1	9*	-1	i	i	-10	i	0	0.56	i	i
O=C(Nc1ccccc1C(=O)N1CCCCC1)NC1CCCCC1	i	-0.51	i	i	-6	i	.	.	.	.
Cc1sc(NC(=O)c2sc3nc4c(C)cccc4cc3c2N)c(C#N)c1C	9*	0.05	i	i	-10	i	54*	0.44	i	87%*
CCN1CCN(CCNC(=O)c2ccc(/C=C3/Sc4ccccc4N(Cc4cccc(Cl)c4)C3=O)cc2)CC1	14*	-5.1*	i	i	-33	i	80*	0.34*	97%*	145%*
Cn1nnnc1SCC(=O)N1c2ccccc2Sc2ccccc21	i	-1.3	i	i	-3	i	.	.	.	.
CCOc1ccc(C(C(=O)NC2CCCCC2)N(C(=O)Cc2cccs2)c2ccc(-n3cnnn3)c(OC)c2)cc1 (stereo not given)	i	0.72	i	i	-5	i	.	.	.	.
Fc1cccc(NC(=S)NCCc2ccccc2)c1	7*	-0.33	i	i	-9	i	52*	0.56	62%*	i
